# Reference: ChEMBL document CHEMBL1955816, “Nitric oxide release is not required to decrease the ulcerogenic profile of nonsteroidal anti-inflammatory drugs” (J Med Chem, 2012)
# Legend:
# [1] = target: T1, Prostaglandin G/H synthase 1 (Ovis aries, UniProt P05979); assay: Inhibition of ovine COX1
# T1 sequence (P05979 whole entry): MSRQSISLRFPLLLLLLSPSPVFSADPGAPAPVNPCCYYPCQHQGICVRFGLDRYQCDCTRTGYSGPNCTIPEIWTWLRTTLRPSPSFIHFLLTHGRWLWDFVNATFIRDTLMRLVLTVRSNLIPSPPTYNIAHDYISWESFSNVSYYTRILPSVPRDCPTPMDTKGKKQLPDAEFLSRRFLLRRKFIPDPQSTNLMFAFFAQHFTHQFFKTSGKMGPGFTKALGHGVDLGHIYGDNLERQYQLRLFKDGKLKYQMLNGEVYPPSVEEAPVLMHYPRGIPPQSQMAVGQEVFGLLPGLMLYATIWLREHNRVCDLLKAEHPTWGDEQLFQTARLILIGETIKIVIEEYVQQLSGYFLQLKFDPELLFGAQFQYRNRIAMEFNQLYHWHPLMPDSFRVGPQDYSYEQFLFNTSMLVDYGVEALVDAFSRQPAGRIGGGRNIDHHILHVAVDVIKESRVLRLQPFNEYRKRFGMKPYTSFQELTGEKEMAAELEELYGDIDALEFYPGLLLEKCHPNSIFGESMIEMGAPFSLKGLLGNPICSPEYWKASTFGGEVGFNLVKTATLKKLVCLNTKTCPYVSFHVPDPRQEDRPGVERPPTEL
# Method in brief: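 Ovine COX-1 was tested in a cyclooxygenase inhibitor screening kit, following the manufacturer's procedure. Deviation from the mean was <10%.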
# Rattus norvegicus [2] = assay: Antiinflammatory activity in rat assessed as inhibition of carrageenan-induced paw edema at 0.71 mmol/kg, po after 3 hrs relative to control; type: functional; design: scale not given: the % may be the effect or the level left
# Method in brief: (§1)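 Rats were given an oral gavage suspension in 1% methylcellulose, at doses equimolar to the parent NSAID: 0.71, 0.32 or 0.01 mmol/kg. Controls received an equal volume of vehicle. Carrageenan-induced paw edema was read 3 h after dosing. Activity is the % decrease in the inflammatory response versus the vehicle group.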
# [3] = Lipophilicity, log P of the compound; type: physicochemical; conditions: octanol/water
# Method in brief: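 Log P is a theoretical n-octanol/water distribution coefficient, calculated rather than measured.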
# Rattus norvegicus [4] = assay: Ulcerogenic effect in rat assessed as gastric ulcer overall length at 1.4 mmol/kg, po administered for 6 hrs; type: toxicity, organism-based, Stomach; conditions: in vivo
# Method in brief: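 Rats fasted 24 h with water allowed, then given a suspension in 1.2 mL 1% methylcellulose by gavage. Controls received vehicle. At 6 h, CO2 euthanasia. Stomachs were opened along the greater curvature, rinsed and put on ice. Ulcers were counted and measured under a magnifier (≤1 mm = 1, 1–2 mm = 2, >2 mm = length). Ulcer index = summed length per stomach averaged over n = 4, ±SEM.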
# Rattus norvegicus [5] = assay: Antiinflammatory activity in rat assessed as inhibition of carrageenan-induced paw edema at 0.32 mmol/kg, po after 3 hrs relative to control; type: functional; design: scale not given: the % may be the effect or the level left; method in brief: as §1
# Rattus norvegicus [6] = assay: Antiinflammatory activity in rat assessed as inhibition of carrageenan-induced paw edema at 0.01 mmol/kg, po after 3 hrs relative to control; type: functional; design: scale not given: the % may be the effect or the level left; method in brief: as §1
# Rattus norvegicus [7] = assay: Ulcerogenic effect in rat assessed as gastric ulcer overall length at 0.08 mmol/kg, po administered for 6 hrs; type: toxicity, organism-based, Stomach; conditions: in vivo
# Method in brief: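 Rats were fasted 24 h with water allowed, then dosed orally at 0.08 mmol/kg as a suspension in 1% methylcellulose. Controls received vehicle. After 6 h, animals were killed by CO2 and stomachs opened along the greater curvature, rinsed and kept on ice. Each ulcer was measured along its greatest length under a magnifier. Ulcer index is the total ulcer length per stomach averaged over n = 4, ±SEM.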
# Rattus norvegicus [8] = assay: Antiinflammatory activity in po dosed rat assessed as inhibition of carrageenan-induced paw edema after 3 hrs; type: functional; conditions: read-out: ID50 (the source's name); method in brief: as §1
SMILES,IC50 [1],Activity (Rattus norvegicus [2]),logP [3],UI (Rattus norvegicus [4]),Activity (Rattus norvegicus [5]),Activity (Rattus norvegicus [6]),UI (Rattus norvegicus [7]),ED50 (Rattus norvegicus [8])
COc1ccc2c(c1)c(CC(=O)Oc1ccc(CCO)cc1)c(C)n2C(=O)c1ccc(Cl)cc1,> 100 µM,,,,,61.3%,9.6 mm,
CC(=O)Oc1ccccc1C(=O)O [ASPIRIN],,50%,1.2,57.4 mm,,,,700 µmol/kg
CC(C)Cc1ccc(C(C)C(=O)O)cc1 (stereo not given) [IBUPROFEN],,,3.7,,50%,,,300 µmol/kg
COc1ccc2c(c1)c(CC(=O)O)c(C)n2C(=O)c1ccc(Cl)cc1 [INDOMETHACIN],,,,,,38.3%,34.4 mm,

# Second part, led by results:
IC50 [1],SMILES,Activity (Rattus norvegicus [2]),logP [3],UI (Rattus norvegicus [4]),Activity (Rattus norvegicus [5]),Activity (Rattus norvegicus [6]),UI (Rattus norvegicus [7]),ED50 (Rattus norvegicus [8])
0.03 µM,CC(=O)Oc1ccccc1C(=O)Oc1ccc(CCO)cc1,58%,2,2.6 mm,,,,
6.44 µM,CC(C)Cc1ccc(C(C)C(=O)Oc2ccc(CCO)cc2)cc1 (stereo not given),,4.6,3.5 mm,63%,,,
